Laboratory results: ChEMBL document CHEMBL2062525, “Substituted 3-(5-imidazo[2,1-b]thiazolylmethylene)-2-indolinones and analogues: synthesis, cytotoxic activity, and study of the mechanism of action” (J Med Chem, 2012)
The source made the active and inactive calls.

Columns and labels:
[1] = Cytotoxicity against human leukemia cells after 48 hrs; format: functional; details: Leukemia cell
How it was run: (§1)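 NCI 60-cell panel (subpanels include leukemia and prostate). […] Percent growth relative to untreated control; some repeats averaged over two experiments.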

[2] = Cytotoxicity against human renal cancer cells after 48 hrs; format: functional; details: Cancer cell lines; for CC50: read-out: LC50 (the source's name)
How it was run: (§2)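 NCI 60-cell panel subpanel lines; compounds first screened at a single 10−5 M, then those passing threshold tested in five-concentration assay over 10−9 to 10−4 M (some to 10−3 M), 48 h exposure. Growth relative to untreated control measured as cell protein; GI50, TGI and LC50 derived; some values are means of two experiments.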

HT-29 [3] = assay: Induction of apoptosis in human HT-29 cells assessed as increase in caspase activity at 500 nM after 48 hrs by fluorometry; format: functional, cell-based
How it was run: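 Cells exposed 48 h to 500 nM; DEVD-cleaving caspase (DEVDase) activity measured fluorometrically in cell extracts; mean ± s.e.m. of four determinations.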

[4] = Cytotoxicity against human prostate cancer cells after 48 hrs; format: functional; details: Cancer cell lines; how it was run: as §1
[5] = Cytotoxicity against human CNS cancer cells after 48 hrs; format: functional; details: Cancer cell lines; how it was run: as §2
Bos taurus = species on record: Bos taurus; assay: Displacement of [3H]colchicine from bovine brain tubulin at 5 uM after 10 mins
HT-29 [6] = assay: Cell cycle arrest in human HT-29 cells assessed as increase of cell population at G2/M phase at 100 nM after 24 hrs by flow cytometry; format: functional, cell-based
How it was run: (§3)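 HT-29 cells in RPMI 1640 with 10% FBS, 2 mM L-glutamine, 37 °C, 5% CO2; treated 24 h, DMSO 0.01% in medium. Fixed in 70% ethanol at −20 °C ≥12 h, RNase A (10 μg/mL) 30 min at 37 °C, DNA stained with PI (50 μg/mL), flow cytometry; one experiment representative of three.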

[7] = Cytotoxicity against human breast cancer cells after 48 hrs; format: functional; details: Cancer cell lines; how it was run: as §2
[8] = Inhibition of bovine brain tubulin assembly after 20 mins; design: species or system Bos taurus
[9] = biological target: Mitogen-activated protein kinase; ERK1/ERK2 (Homo sapiens) (UniProt P27361+P28482); assay: Inhibition of ERK1/2 phosphorylation at Thr202/Tyr204 in human HeLa cells at 1 uM after 3 hrs by Western blotting analysis; format: cell-based
How it was run: (§4)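 HeLa cells in RPMI 1640 with 10% FBS, treated 3 h at 1 μM. Lysates centrifuged 15,000 × g 15 min; 80 μg protein per lane by SDS-PAGE, nitrocellulose transfer, phospho-specific and total primary antibodies, peroxidase anti-rabbit secondary, ECL chemiluminescence.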

[10] = biological target: AMP-activated protein kinase, AMPK (Homo sapiens) (UniProt P54646+O43741+P54619+Q9UGJ0+Q9Y478+Q13131+Q9UGI9); assay: Inhibition of AMPK phosphorylation at Thr172 in human HeLa cells at 1 uM after 3 hrs by Western blotting analysis; format: cell-based; how it was run: as §4
[11] = biological target: MAP kinase p38 (Homo sapiens) (UniProt O15264+Q15759+Q16539+P53778); assay: Inhibition of p38 phosphorylation at Thr180/Tyr182 in human HeLa cells at 1 uM after 3 hrs by Western blotting analysis; format: cell-based; how it was run: as §4
HT-29 [12] = assay: Induction of apoptosis in human HT-29 cells assessed as nuclear fragmentation by propidium iodide staining method; format: functional, cell-based
How it was run: (§5)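 HT-29 cells on glass coverslips (1×10^4 cells/cm2), treated 24 h; fixed in 3% paraformaldehyde, ethanol-permeabilized; nuclei stained with PI and viewed by laser scanning confocal microscopy for chromatin condensation and nuclear fragmentation; representative of three experiments.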

HT-29 [13] = assay: Induction of apoptosis in human HT-29 cells assessed as increase in early apoptotic cells after 24 hrs by annexin-V-FLUOS and propidium iodide staining based flow cytometry (reference value: 3.9%); format: functional
[14] = Cytotoxicity against human COLON cells after 48 hrs; format: functional; how it was run: as §2
HT-29 [15] = assay: Induction of apoptosis in human HT-29 cells at 100 nM after 24 hrs by trypan blue exclusion assay; format: functional, cell-based
How it was run: (§6)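 HT-29 cells plated at 2×10^4 cells/cm2, treated 24 h in triplicate (DMSO 0.01%; DMSO-only controls); viable cells counted by trypan blue exclusion; mean ± s.e.m. of three determinations.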

HT-29 [16] = assay: Induction of cell cycle arrest in human HT-29 cells assessed as increase in p21 expression after 24 hrs by immunofluorescence confocal microscopy; format: functional, cell-based
How it was run: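 On coverslips, HT-29 cells were treated 24 h, fixed with 3% paraformaldehyde, permeabilized with 70% ice-cold ethanol, stained with anti-p21 then FITC secondary (1 h, room temperature each), nuclei counterstained with PI; confocal microscopy; representative of three experiments.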

NSCLC = assay: Cytotoxicity against human NSCLC cells after 48 hrs; format: functional; how it was run: as §2
HT-29 [17] = assay: Induction of apoptosis in human HT-29 cells assessed as chromatin condensation by propidium iodide staining method; format: functional, cell-based; how it was run: as §5
[18] = biological target: Serine/threonine-protein kinase mTOR (Homo sapiens) (UniProt P42345); assay: Inhibition of mTOR phosphorylation at ser2448 in human HeLa cells at 1 uM after 3 hrs by Western blotting analysis; format: cell-based; how it was run: as §4
[19] = biological target: c-Jun N-terminal kinase, JNK (Homo sapiens) (UniProt P45983+P53779+P45984); assay: Inhibition of JNK phosphorylation at Thr183/Tyr185 in human HeLa cells at 1 uM after 3 hrs by Western blotting analysis; format: cell-based; how it was run: as §4
HeLa = assay: Inhibition of Akt phosphorylation at ser473 in human HeLa cells at 1 uM after 3 hrs by Western blotting analysis; format: cell-based; how it was run: as §4
[20] = Cytotoxicity against human melanoma cells after 48 hrs; format: functional; details: Melanoma cell; for CC50: read-out: LC50 (the source's name); how it was run: as §2
[21] = Cytotoxicity against human ovarian cancer cells after 48 hrs; format: functional; details: Cancer cell lines; how it was run: as §2
HT-29 [22] = assay: Induction of apoptosis in human HT-29 cells assessed as increase in BAX level in mitochondria after 24 hrs by confocal laser microscopic analysis; format: functional, cell-based
How it was run: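 HT-29 cells treated 24 h with 500 nM; loaded with 150 nM MitoTracker Red CM-H2XRos for 10 min at 37 °C, then fixed, permeabilized, probed with anti-Bax plus FITC secondary (1 h each, room temperature). Confocal microscopy; colocalization with mitochondria seen as orange pixels.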

HT-29 [23] = assay: Induction of apoptosis in human HT-29 cells assessed as loss of mitochondrial membrane potential after 24 hrs by DiOC6 staining based fluorescence assay; format: functional, cell-based
How it was run: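 Following 24 h treatment at 500 nM, HT-29 cells (1×10^6/mL) were stained with 4 nM DiOC6 for 40 min at 37 °C in the dark, counterstained with PI 5 μg/mL to exclude dead cells; fluorescence by flow cytometry; representative of three to five experiments.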

HT-29 [24] = assay: Induction of apoptosis in human HT-29 cells assessed as increase in mitochondrial ROS production by dihydroethidium staining based flow cytometry; format: functional, cell-based
How it was run: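 ROS read-out: HT-29 cells treated 24 h with 500 nM, then loaded with 5 μM dihydroethidium for 30 min at 37 °C; superoxide-derived red fluorescence measured by flow cytometry with logarithmic amplification; representative of three to five experiments.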

HT-29 [25] = assay: Cell cycle arrest in human HT-29 cells assessed as increase of cell population at G2/M phase at 500 nM after 24 hrs by flow cytometry; format: functional, cell-based; how it was run: as §3
HT-29 [26] = assay: Induction of apoptosis in human HT-29 cells at 500 nM after 24 hrs by trypan blue exclusion assay; format: functional, cell-based; how it was run: as §6

Chain of Mitogen-activated protein kinase; ERK1/ERK2 (Homo sapiens) (P27361 whole entry, looked up): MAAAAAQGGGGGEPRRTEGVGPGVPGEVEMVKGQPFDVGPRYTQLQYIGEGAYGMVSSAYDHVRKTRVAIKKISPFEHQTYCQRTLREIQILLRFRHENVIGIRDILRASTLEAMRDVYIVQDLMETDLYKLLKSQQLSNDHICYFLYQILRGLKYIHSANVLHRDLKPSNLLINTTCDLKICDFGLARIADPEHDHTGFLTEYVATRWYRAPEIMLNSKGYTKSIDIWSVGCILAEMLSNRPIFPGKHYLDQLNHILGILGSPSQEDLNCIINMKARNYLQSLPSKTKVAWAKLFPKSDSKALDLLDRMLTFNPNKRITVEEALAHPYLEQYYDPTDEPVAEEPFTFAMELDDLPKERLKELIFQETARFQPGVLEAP
Chain of Mitogen-activated protein kinase; ERK1/ERK2 (Homo sapiens) (P28482 whole entry, looked up): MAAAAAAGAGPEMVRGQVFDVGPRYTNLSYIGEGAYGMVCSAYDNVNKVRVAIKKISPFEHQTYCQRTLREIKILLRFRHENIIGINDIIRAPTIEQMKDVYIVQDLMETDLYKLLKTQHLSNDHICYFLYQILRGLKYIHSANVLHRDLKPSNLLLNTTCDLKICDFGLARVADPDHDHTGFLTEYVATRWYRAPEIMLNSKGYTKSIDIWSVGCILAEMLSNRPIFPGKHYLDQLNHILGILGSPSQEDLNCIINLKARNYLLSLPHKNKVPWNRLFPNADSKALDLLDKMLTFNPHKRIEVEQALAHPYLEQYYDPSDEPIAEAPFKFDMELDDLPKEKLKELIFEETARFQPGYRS

With `COc1ccc2c(c1)C(=Cc1c(OC)nc3sccn13)C(=O)N2` (mixture of isomers) the GI50 [1] was 0.02 µM, the LC50 (concentration killing 50% of cells) [1] was 91.2 µM and the TGI [1] was 4.57 µM. For the same compound, the GI50 [2] was 0.14 µM, the TGI [2] was 31.6 µM and the Activity (HT-29 [3]) was “Active”. It also gave a GI50 [4] of 0.05 µM, a TGI [4] of 40.7 µM and a GI50 [5] of 0.04 µM. For the same compound, the TGI [5] was 15.5 µM, the inhibition (Bos taurus) was 62% and the Activity (HT-29 [6]) was “Active”. For the same compound, the GI50 [7] was 0.17 µM, the TGI [7] was 34.7 µM and the IC50 [8] was 2.9 µM. For the same compound, the inhibition [9] was “Active”, the inhibition [10] was “Active” and the inhibition [11] was “Active”. For the same compound, the Activity (HT-29 [12]) was “Active”, the Activity (HT-29 [13]) was 27% and the LC50 (concentration giving 50% net cell kill) [14] was 66.1 µM. For the same compound, the TGI [14] was 7.59 µM, the Activity (HT-29 [15]) was “Active” and the Activity (HT-29 [16]) was “Active”. For the same compound, the GI50 (NSCLC) was 0.16 µM, the TGI (NSCLC) was 44.7 µM and the Activity (HT-29 [17]) was “Active”. The inhibition [18] was “inactive”, the inhibition [19] was “Active” and the inhibition (HeLa) was “Active”. For the same compound, the GI50 [20] was 0.04 µM, the TGI [20] was 20.9 µM and the CC50 [20] was 81.3 µM. The GI50 [21] was 0.1 µM and the TGI [21] was 12 µM.
Compound `COc1ccc2c(c1)/C(=C\c1c(-c3ccccn3)nc3sccn13)C(=O)N2` has a GI50 [1] of 0.02 µM, a GI50 [2] of 0.07 µM and a TGI [2] of 4.68 µM. The CC50 [2] was 28.8 µM, the Activity (HT-29 [3]) was “Active” and the GI50 [4] was 0.03 µM. For the same compound, the TGI [4] was 3.98 µM, the GI50 [5] was 0.03 µM and the LC50 [5] was 34.7 µM. The TGI [5] was 2.57 µM, the inhibition (Bos taurus) was 36% and the Activity (HT-29 [6]) was “Active”. The GI50 [7] was 0.04 µM, the LC50 [7] was 46.8 µM and the TGI [7] was 8.32 µM. The IC50 [8] was 9.1 µM, the inhibition [9] was “Active” and the inhibition [10] was “Active”. For the same compound, the inhibition [11] was “Active”, the Activity (HT-29 [12]) was “Active” and the Activity (HT-29 [13]) was 23%. For the same compound, the LC50 (concentration giving 50% net cell kill) [14] was 15.1 µM, the TGI [14] was 1.35 µM and the Activity (HT-29 [15]) was “Active”. For the same compound, the Activity (HT-29 [16]) was “Active”, the GI50 (NSCLC) was 0.11 µM and the LC50 (NSCLC) was 39.8 µM. The TGI (NSCLC) was 6.46 µM, the Activity (HT-29 [17]) was “Active” and the inhibition [18] was “inactive”. The inhibition [19] was “Active”, the inhibition (HeLa) was “Active” and the GI50 [20] was 0.02 µM. For the same compound, the TGI [20] was 6.76 µM, the CC50 [20] was 38.9 µM and the GI50 [21] was 0.04 µM. For the same compound, the LC50 (concentration killing 50% of starting cells) [21] was 17 µM and the TGI [21] was 2.19 µM.
For `Cc1cn2c(/C=C3/C(=O)Nc4c3ccc3ccccc43)c(C)nc2s1`, the TGI [1] was 53.7 µM, the GI50 [2] was 0.23 µM and the TGI [2] was 12 µM. The CC50 [2] was 70.8 µM, the Activity (HT-29 [3]) was “Active” and the GI50 [4] was 0.21 µM. The TGI [4] was 16.2 µM, the GI50 [5] was 0.17 µM and the LC50 [5] was 74.1 µM. The TGI [5] was 5.37 µM, the Activity (HT-29 [22]) was “Active” and the inhibition (Bos taurus) was 49%. The GI50 [7] was 0.18 µM, the LC50 [7] was 50.1 µM and the TGI [7] was 5.62 µM. For the same compound, the IC50 [8] was 5.3 µM, the Activity (HT-29 [23]) was “Active” and the inhibition [9] was “inactive”. The inhibition [10] was “inactive”, the inhibition [11] was “inactive” and the Activity (HT-29 [12]) was “Active”. The Activity (HT-29 [13]) was 12.5%, the GI50 [14] was 0.11 µM and the TGI [14] was 58.9 µM. For the same compound, the Activity (HT-29 [15]) was “Active”, the Activity (HT-29 [16]) was “Active” and the GI50 (NSCLC) was 0.31 µM. For the same compound, the LC50 (NSCLC) was 93.3 µM, the TGI (NSCLC) was 28.2 µM and the Activity (HT-29 [17]) was “Active”. The inhibition [18] was “inactive”, the inhibition [19] was “inactive” and the Activity (HT-29 [24]) was “Active”. The Activity (HT-29 [25]) was “Active”, the Activity (HT-29 [26]) was “Active” and the inhibition (HeLa) was “inactive”. The GI50 [20] was 0.14 µM, the TGI [20] was 50.1 µM and the GI50 [21] was 0.85 µM. The LC50 (concentration killing 50% of starting cells) [21] was 74.1 µM and the TGI [21] was 14.1 µM.
